What was measured:
[1] = target: Sigma non-opioid intracellular receptor 1 (Cavia porcellus, UniProt Q60492); test: Displacement of (+)-[3H]pentazocine from sigma-1 receptor in guinea pig brain membrane homogenate after 90 mins by liquid scintillation counting analysis; format: cell membranes
Outline: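 Nonspecific binding with cold haloperidol. Compounds from DMSO or ethanol, diluted in 50 mM Tris-HCl, 150 mM NaCl, 100 mM EDTA, pH 7.4. Stopped with ice-cold 10 mM Tris-HCl/150 mM NaCl pH 7.4, filtered on fiberglass, washed, scintillation counted.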

[2] = Displacement of [3H]DTG from sigma-2 receptor in rat liver membrane homogenate after 2 hrs by liquid scintillation counting analysis in presence of pentazocine; format: cell membranes
[3] = Selectivity ratio of Ki for sigma-1 receptor in guinea pig brain membrane homogenate to Ki for sigma-2 receptor in rat liver membrane homogenate; format: cell membranes
[4] = Lipophilicity, log P of the compound; format: physicochemical; settings: octanol/water
[5] = target: Sigma non-opioid intracellular receptor 1 (Mus musculus, UniProt O55242); test: Displacement of 5-bromo-N-(4-(3,4-dihydro-6,7-dimethoxyisoquinolin-2(1H)-yl)butyl)-2,3-dimethoxybenzamide from sigma-1 receptor in mouse EMT6 cell membranes after 60 mins by Scatchard plot analysis
[6] = Displacement of 5-bromo-N-(4-(3,4-dihydro-6,7-dimethoxyisoquinolin-2(1H)-yl)butyl)-2,3-dimethoxybenzamide from sigma-2 receptor in mouse EMT6 cell membranes after 60 mins by Scatchard plot analysis
EMT6 = test: Selectivity ratio of Ki for sigma-1 receptor in mouse EMT6 cell membranes to Ki for sigma-2 receptor in mouse EMT6 cell membranes; format: cell-based
[7] = target: Sigma non-opioid intracellular receptor 1 (Homo sapiens, UniProt Q99720); test: Binding affinity to sigma-1 receptor (unknown origin)
[8] = Binding affinity to sigma-2 receptor (unknown origin); design: species or system Homo sapiens
Homo sapiens = species: Homo sapiens; test: Selectivity ratio of Ki for sigma-1 receptor (unknown origin) to Ki for sigma-2 receptor (unknown origin)
[9] = Antagonist activity at sigma-2 receptor in mouse EMT6 cells assessed as inhibition of cell proliferation after 24 hrs by MTS assay; format: cell-based; settings: EMT6, 24 h
Outline: (§1)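 EMT-6 mouse breast cancer cells grown in DMEM with 10% FBS and penicillin/streptomycin at 37 °C, 5% CO2. Seeded at 5 × 10^3 cells/well 24 h before dosing; serial dilutions from DMSO stocks, final DMSO ≤1.0%. Exposure 24 or 48 h, then MTS reagent 1–2 h at 37 °C, absorbance 490 nm vs untreated cells. EC50 from dose–response curves; triplicate wells, mean ± SEM of three independent experiments.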

[10] = Antagonist activity at sigma-2 receptor in mouse EMT6 cells assessed as inhibition of cell proliferation after 48 hrs by MTS assay; format: cell-based; settings: EMT6, 48 h; outline: as §1
[11] = Displacement of [3H]DTG from sigma-2 receptor in human MCF7 cell membranes after 120 mins

Sigma non-opioid intracellular receptor 1 (Cavia porcellus, UniProt Q60492), sequence (Q60492 whole entry): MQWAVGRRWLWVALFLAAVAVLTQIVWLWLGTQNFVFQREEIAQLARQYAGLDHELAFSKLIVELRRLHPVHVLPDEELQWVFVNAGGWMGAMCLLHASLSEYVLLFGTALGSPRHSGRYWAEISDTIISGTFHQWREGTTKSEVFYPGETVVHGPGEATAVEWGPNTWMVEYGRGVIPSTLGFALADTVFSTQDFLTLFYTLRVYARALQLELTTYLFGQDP
Sigma non-opioid intracellular receptor 1 (Mus musculus, UniProt O55242), sequence (O55242 whole entry): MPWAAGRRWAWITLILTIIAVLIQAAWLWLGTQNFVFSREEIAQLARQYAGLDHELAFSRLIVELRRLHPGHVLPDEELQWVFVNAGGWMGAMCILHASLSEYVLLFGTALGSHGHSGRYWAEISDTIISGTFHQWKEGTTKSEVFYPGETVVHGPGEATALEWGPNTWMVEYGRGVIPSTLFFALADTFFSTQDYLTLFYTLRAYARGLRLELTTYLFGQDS
Sigma non-opioid intracellular receptor 1 (Homo sapiens, UniProt Q99720), sequence (Q99720 whole entry): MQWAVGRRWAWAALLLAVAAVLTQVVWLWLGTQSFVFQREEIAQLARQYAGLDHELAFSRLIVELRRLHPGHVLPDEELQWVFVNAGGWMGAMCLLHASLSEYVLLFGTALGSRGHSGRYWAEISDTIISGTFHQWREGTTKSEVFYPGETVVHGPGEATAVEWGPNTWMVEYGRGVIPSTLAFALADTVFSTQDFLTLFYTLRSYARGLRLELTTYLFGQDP

| Structure (SMILES) | Ki [1] [nM] | Ki [2] [nM] | Ratio Ki [3] | also measured |
| --- | --- | --- | --- | --- |
| COc1cc2c(cc1OC)CN(CCCCNC(=O)c1cc(-n3cc(CN(C)C)nn3)ccc1OCCF)CC2 | 21900 | 94 | 232 | – |
| COc1cc2c(cc1OC)CN(CCCCNC(=O)c1cc(-n3cc(-c4cncn4C)nn3)ccc1OC)CC2 | 6360 | 20.7 | 307 | – |
| COc1cccc(Cn2cc(C(=O)NCCCCN3CCc4cc(OC)c(OC)cc4C3)nn2)c1 | 12700 | 10.7 | 1180 | – |
| COc1ccc(-n2cc(C(=O)NCCN3CCc4cc(OC)c(OC)cc4C3)nn2)cc1 | > 100000 | 410 | > 243 | – |
| COc1cc2c(cc1OC)CN(CCCCNC(=O)c1cc(C)ccc1OC)CC2 | – | – | – | logP [4]: 3.55; Ki [5]: 3080 nM |
| COc1cc2c(cc1OC)CN(CCCCNC(=O)c1cc(C)ccc1OCCF)CC2 | – | – | – | logP [4]: 3.74; Ki [5]: 330 nM; Ki [6]: 6.59 nM; Ratio Ki (EMT6): 48 |
| COc1cc2c(cc1OC)CN(CCCCNC(=O)c1cn(Cc3ccc(OCCF)cc3)nn1)CC2 | 21500 | 48.2 | 447 | – |
| COc1cc2c(cc1OC)CN(CCCCNC(=O)c1cn(Cc3ccccc3)nn1)CC2 | 4480 | 12.4 | 361 | – |
| COc1cc2c(cc1OC)CN(CCCCNC(=O)c1ccc(-c3cn(CCOCCF)nn3)cc1)CC2 | 14700 | 137 | 107 | – |
| COc1cccc(Cn2cc(-c3cccc(C(=O)NCCCCN4CCc5cc(OC)c(OC)cc5C4)c3)nn2)c1 | 1750 | 66 | 26 | – |
| COc1cc2c(cc1OC)CN(CCCCNC(=O)c1cn(Cc3cccc(OCCF)c3)nn1)CC2 | 46300 | 62.1 | 744 | – |
| COc1ccccc1Cn1cc(C(=O)NCCCCN2CCc3cc(OC)c(OC)cc3C2)nn1 | 20600 | 9.7 | 2120 | – |
| COc1ccccc1Cn1cc(-c2ccc(C(=O)NCCCCN3CCc4cc(OC)c(OC)cc4C3)cc2)nn1 | 8580 | 55 | 156 | – |
| C#CCOc1ccc(C#N)cc1C(=O)NCCCCN1CCc2cc(OC)c(OC)cc2C1 | 3680 | 12.2 | 301 | – |
| COc1ccc(Cn2cc(C(=O)NCCN3CCc4cc(OC)c(OC)cc4C3)nn2)cc1 | 84500 | 93.2 | 906 | – |
| COc1cc2c(cc1OC)CN(CCCCNC(=O)c1cc(I)ccc1OCCF)CC2 | – | – | – | logP [4]: 4.61; Ki [5]: 1300 nM; Ki [6]: 1.06 nM |
| CN1CC[C@]2(c3cccc(O)c3)CC/C(=C/c3ccc(Cl)c(Cl)c3)[C@@H]1C2 | – | – | – | Ki [7]: 7460 nM; Ki [8]: 13.4 nM; Ratio Ki (Homo sapiens): 557; logP [4]: 4.34 |
| COc1cc2c(cc1OC)CN(CCCCNC(=O)c1cn(-c3cccc(OCCF)c3)nn1)CC2 | 17900 | 25.1 | 715 | – |
| COc1cccc(Cn2cc(-c3ccc(C(=O)NCCCCN4CCc5cc(OC)c(OC)cc5C4)cc3)nn2)c1 | 11500 | 66.2 | 174 | – |
| COc1cc2c(cc1OC)CN(CCCCNC(=O)c1cc(C#N)ccc1OCc1cn(CCF)nn1)CC2 | 14100 | 31.9 | 442 | – |
| COc1cc2c(cc1OC)CN(CCCCNC(=O)c1cn(Cc3ccc(O)cc3)nn1)CC2 | 63500 | 11.6 | 5480 | – |

| Structure (SMILES) | Ki [1] [nM] | Ki [2] [nM] | Ratio Ki [3] | also measured |
| --- | --- | --- | --- | --- |
| COc1ccc(Cn2cc(C(=O)NCCCCN3CCc4cc(OC)c(OC)cc4C3)nn2)cc1 | 3350 | 5 | 669 | – |
| COc1cc2c(cc1OC)CN(CCCCNC(=O)c1ccc(-c3cn(CCOCCOCCF)nn3)cc1)CC2 | 16000 | 212 | 75 | – |
| COc1cccc(-n2cc(C(=O)NCCCCN3CCc4cc(OC)c(OC)cc4C3)nn2)c1 | 20200 | 3 | 6730 | – |
| COc1cccc(-n2cc(C(=O)NCCN3CCc4cc(OC)c(OC)cc4C3)nn2)c1 | 76700 | 180 | 426 | – |
| Fc1ccc(-n2cc(CCCCN3CCC4(CC3)OCc3ccccc34)c3ccccc32)cc1 [SIRAMESINE] | – | – | – | Ki [8]: 0.12 nM; logP [4]: 6.07; EC50 [9]: 14900 nM; EC50 [10]: 5300 nM |
| COc1cccc(Cn2cc(C(=O)NCCN3CCc4cc(OC)c(OC)cc4C3)nn2)c1 | 80100 | 214 | 373 | – |
| COc1cc2c(cc1OC)CN(CCCCNC(=O)c1cn(-c3ccccc3OCCF)nn1)CC2 | 17100 | 24 | 713 | – |
| COc1cc2c(cc1OC)CN(CCCCNC(=O)c1cn(-c3ccc(OCCF)cc3)nn1)CC2 | 46300 | 21.9 | 2120 | – |
| COc1cc2c(cc1OC)CN(CCCCNC(=O)c1cc(-n3cc(CN(C)C)nn3)ccc1OC)CC2 | 22400 | 56.8 | 395 | – |
| COc1cc2c(cc1OC)CN(CCCCNC(=O)c1cc(-n3cc(COCCOCCF)nn3)ccc1OC)CC2 | 11500 | 66 | 174 | – |
| COc1cc2c(cc1OC)CN(CCCCNC(=O)c1c[nH]nn1)CC2 | 11000 | 1020 | 10.7 | – |
| COc1ccc(-n2cc(C(=O)NCCCCN3CCc4cc(OC)c(OC)cc4C3)nn2)cc1 | 39200 | 5.5 | 7120 | EC50 [9]: > 200000 nM; EC50 [10]: > 200000 nM |
| COc1cc2c(cc1OC)CN(CCCCNC(=O)c1ccc(-c3cn(CCF)nn3)cc1)CC2 | 71900 | 139 | 517 | – |
| CN1CC[C@]2(c3cccc(O)c3)CC/C(=C/c3ccccc3)[C@@H]1C2 | – | – | – | Ki [7]: 3060 nM; Ki [8]: 16.5 nM; Ratio Ki (Homo sapiens): 185; logP [4]: 3.22 |
| COc1cc2c(cc1OC)CN(CCCCNC(=O)c1cn(Cc3cccc(O)c3)nn1)CC2 | 8080 | 22.5 | 359 | – |
| COc1cc2c(cc1OC)CN(CCNC(=O)c1cn(-c3ccccc3OC)nn1)CC2 | 15500 | 150 | 103 | – |
| COc1cccc2c1CCCC2CCCN1CCN(C2CCCCC2)CC1 (configuration not stated) | – | – | – | logP [4]: 5; Ki [11]: 0.28 nM |
| COc1ccc(Cn2cc(-c3ccc(C(=O)NCCCCN4CCc5cc(OC)c(OC)cc5C4)cc3)nn2)cc1 | 12600 | 31.4 | 406 | – |
| COc1cc2c(cc1OC)CN(CCCCNC(=O)c1cn(-c3ccccc3OC)nn1)CC2 | 13100 | 1.5 | 8740 | – |
| COc1ccccc1Cn1cc(C(=O)NCCN2CCc3cc(OC)c(OC)cc3C2)nn1 | 18600 | 156 | 118 | – |

Reference: ChEMBL document CHEMBL3259688, “Synthesis and structure-activity relationship studies of conformationally flexible tetrahydroisoquinolinyl triazole carboxamide and triazole substituted benzamide analogues as σ2 receptor ligands” (J Med Chem, 2014)
